Measured values from ChEMBL document CHEMBL4017495, “Identification and Characterization of the First Selective Y4 Receptor Positive Allosteric Modulator” (J Med Chem, 2017).
Active and inactive are the calls of the source. The rule behind the calls is not given here.

Experiments:
[1] = molecular target: T1, Neuropeptide Y receptor type 4 (Homo sapiens, UniProt P50391); conditions: 30 uM
[2] = molecular target: T2, Neuropeptide Y receptor type 1/2 (Mus musculus) (UniProt Q04573+P97295); assay: Positive allosteric modulation of NY1/2 receptor in mouse descending colon mucosa assessed as increase in mucosal antisecretory response to peptide YY at 30 uM preincubated for 5 mins followed by pancreatic polypeptide addition after 20 mins
Outline: (§1)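 Mouse descending colon mucosa was mounted in Ussing chambers (0.14 cm2 exposed) in oxygenated Krebs–Henseleit at 37 °C, voltage-clamped at 0 mV, with Isc recorded continuously. After a stable basal Isc (20–30 min), basolateral pretreatment was 30 μM compound or DMSO vehicle (0.3%) for 5 min. VIP (10 nM) was given for 5–10 min, then single rat PP additions (3, 10 or 30 nM). PYY (10 nM) followed 20 min later.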

[3] = molecular target: T1, Neuropeptide Y receptor type 4; conditions: 30 uM; remark: listed apart in the source
[4] = molecular target: T1, Neuropeptide Y receptor type 4; conditions: HEK293, 30 uM
[5] = molecular target: T1, Neuropeptide Y receptor type 4
[6] = molecular target: T1, Neuropeptide Y receptor type 4; remark: listed apart in the source
[7] = molecular target: T1, Neuropeptide Y receptor type 4; conditions: HEK293, 30 uM; remark: listed apart in the source
[8] = molecular target: T1, Neuropeptide Y receptor type 4; remark: listed apart in the source
[9] = molecular target: T1, Neuropeptide Y receptor type 4; assay: Positive allosteric modulation of human C-terminal eYFP-fused human NY4 receptor expressed in African green monkey COS7 cells co-expressing delta6Galphaqi4-myr assessed as potentiation of pancreatic polypeptide-mediated Ca2+ flux treated at 20 secs post baseline detection followed by addition of pancreatic polypeptide after 140 secs by Fluo2-AM fluorescent dye based-assay; assay type: functional, cell-based
Outline: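 COS7 cells stably co-expressing Y4R-eYFP and Δ6Gαqi4-myr were seeded overnight. They were loaded with 2.4 μM Fluo2-AM in HBSS/20 mM HEPES/[…] for 60 min at 37 °C, then kept in assay buffer. Fluorescence was read at ex 485/em 525 nm. Compound was added after a 20 s baseline and peptide at 140 s. Response was taken as x-fold over basal, normalized to the DMSO control, and fitted to an operational model of allosterism. Duplicates, at least three independent runs.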

[10] = molecular target: T1, Neuropeptide Y receptor type 4; remark: listed apart in the source
[11] = molecular target: T1, Neuropeptide Y receptor type 4; remark: listed apart in the source
[12] = molecular target: Neuropeptide Y receptor type 4 (Mus musculus) (UniProt Q61041); assay: Positive allosteric modulation of NY4 receptor in mouse descending colon mucosa assessed as increase in mucosal antisecretory response to pancreatic polypeptide at 30 uM preincubated for 5 mins followed by pancreatic polypeptide addition after 20 mins
Outline: as §1

[13] = molecular target: Neuropeptide Y receptor type 4 (Mus musculus) (UniProt Q61041); assay: Agonist activity at NY4 receptor in mouse descending colon mucosa assessed as increase in mucosal antisecretory response at 30 uM incubated for 5 mins
Outline: as §1

[14] = molecular target: T1, Neuropeptide Y receptor type 4; conditions: 30 uM; remark: listed apart in the source
[15] = molecular target: T1, Neuropeptide Y receptor type 4; remark: listed apart in the source
[16] = molecular target: T1, Neuropeptide Y receptor type 4; remark: listed apart in the source
[17] = molecular target: T1, Neuropeptide Y receptor type 4; conditions: HEK293, 30 uM; remark: listed apart in the source
[18] = molecular target: T2, Neuropeptide Y receptor type 1/2 (Mus musculus); assay: Positive allosteric modulation of NY1/2 receptor in mouse descending colon mucosa assessed as increase in mucosal antisecretory response to vasoactive intestinal polypeptide at 30 uM preincubated for 5 mins followed by pancreatic polypeptide addition after 20 mins
Outline: as §1

[19] = molecular target: T1, Neuropeptide Y receptor type 4; remark: listed apart in the source
[20] = molecular target: T1, Neuropeptide Y receptor type 4; remark: listed apart in the source

T1 sequence (P50391 whole entry): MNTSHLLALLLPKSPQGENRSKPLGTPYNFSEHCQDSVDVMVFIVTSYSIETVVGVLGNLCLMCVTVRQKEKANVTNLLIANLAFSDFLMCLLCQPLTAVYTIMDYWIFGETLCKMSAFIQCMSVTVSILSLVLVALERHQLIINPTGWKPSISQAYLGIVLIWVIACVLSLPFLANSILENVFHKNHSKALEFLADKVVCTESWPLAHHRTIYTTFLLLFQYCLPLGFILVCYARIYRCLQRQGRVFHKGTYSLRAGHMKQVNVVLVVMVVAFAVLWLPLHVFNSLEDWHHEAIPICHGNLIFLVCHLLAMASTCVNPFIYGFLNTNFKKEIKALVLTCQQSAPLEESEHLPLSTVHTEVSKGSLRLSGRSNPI
T2 sequence (P97295 whole entry, looked up): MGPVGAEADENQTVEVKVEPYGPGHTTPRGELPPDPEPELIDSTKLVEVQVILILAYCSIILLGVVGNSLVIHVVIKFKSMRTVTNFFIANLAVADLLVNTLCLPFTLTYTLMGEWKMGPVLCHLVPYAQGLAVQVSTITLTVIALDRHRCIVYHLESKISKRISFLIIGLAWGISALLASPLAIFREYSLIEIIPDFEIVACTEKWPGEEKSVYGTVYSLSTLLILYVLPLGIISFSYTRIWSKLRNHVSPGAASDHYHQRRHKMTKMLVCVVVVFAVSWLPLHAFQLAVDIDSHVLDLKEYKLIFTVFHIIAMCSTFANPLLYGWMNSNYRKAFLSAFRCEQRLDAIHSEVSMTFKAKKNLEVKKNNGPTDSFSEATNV
T2 sequence (Q04573 whole entry, looked up): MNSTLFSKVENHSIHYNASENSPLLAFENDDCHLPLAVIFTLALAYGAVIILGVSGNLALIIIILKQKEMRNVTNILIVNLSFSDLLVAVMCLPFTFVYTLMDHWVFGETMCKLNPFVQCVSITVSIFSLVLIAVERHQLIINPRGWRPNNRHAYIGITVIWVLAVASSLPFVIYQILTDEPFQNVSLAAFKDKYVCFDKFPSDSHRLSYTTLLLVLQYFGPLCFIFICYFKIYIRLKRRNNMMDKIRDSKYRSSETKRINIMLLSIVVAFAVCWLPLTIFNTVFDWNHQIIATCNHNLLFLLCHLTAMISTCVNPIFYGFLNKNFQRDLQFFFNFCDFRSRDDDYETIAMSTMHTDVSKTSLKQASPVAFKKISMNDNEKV
Chain of Neuropeptide Y receptor type 4 (Mus musculus) (Q61041 whole entry): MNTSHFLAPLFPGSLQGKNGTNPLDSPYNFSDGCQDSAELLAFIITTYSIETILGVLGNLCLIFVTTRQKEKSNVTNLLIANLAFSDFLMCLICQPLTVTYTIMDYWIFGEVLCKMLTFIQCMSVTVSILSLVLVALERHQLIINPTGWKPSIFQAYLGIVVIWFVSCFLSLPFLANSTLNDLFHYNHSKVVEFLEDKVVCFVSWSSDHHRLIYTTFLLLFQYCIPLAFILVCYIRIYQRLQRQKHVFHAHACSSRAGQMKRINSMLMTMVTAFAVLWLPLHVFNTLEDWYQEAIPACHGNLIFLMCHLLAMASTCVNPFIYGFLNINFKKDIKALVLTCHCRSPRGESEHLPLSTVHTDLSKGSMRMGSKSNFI

CC(C)(C)c1ccc(OC2CCCCC2O)cc1 (stereo not given)
Emax [1]: 95% | Activity [2]: inactive | Emax [3]: 94% | Emax [4]: 144% | log(activity) [5]: 0.3 | log(activity) [6]: 0.79 | Emax [7]: 145% | log(activity) [8]: 0.41 | EC50 [9]: 5.1 µM | log(activity) [10]: 0.46 | log(activity) [11]: 0.9 | Activity [12]: Active | Activity [13]: inactive | Emax [14]: 89% | pKb [15]: 4.4 | pKb [16]: 4.4 | Emax [17]: 118% | Activity [18]: inactive | log(activity) [19]: 0.36 | pKb [20]: 4.4
